{"source": "ChEMBL document CHEMBL1145465", "about": "“PhoU is a persistence switch involved in persister formation and tolerance to multiple antibiotics and stresses in Escherichia coli” (2007)", "key": {"Escherichia coli [1]": {"tested_on": "Escherichia coli", "test": "Antibacterial activity against Escherichia coli K12 containing deletion deltaphoR mutant assessed as cell count in stationary phase at 100 ug/ml after 5 hrs", "assay_type": "functional", "outline": "(§1)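 Wild-type W3110-derived deletion mutants were made by the Datsenko–Wanner method. Log-phase or stationary-phase cultures were exposed to ampicillin 100 μg/ml in MOPS minimal medium at pH 5.0, at 37°C without shaking. Aliquots were taken at set times, washed in saline and plated on LB for viable CFU/ml.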"}, "Escherichia coli [2]": {"tested_on": "Escherichia coli", "test": "Antibacterial activity against Escherichia coli K12 containing deletion deltaphoB mutant assessed as cell count in stationary phase at 100 ug/ml after 5 hrs", "assay_type": "functional", "outline": "(§2)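 Deletion mutants were made by the Datsenko–Wanner method. Log-phase or stationary-phase cultures were exposed to ampicillin at 100 μg/ml. CFU/ml was determined at the start and after 5, 24 and 72 h of exposure.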"}, "Escherichia coli [3]": {"tested_on": "Escherichia coli", "test": "Antibacterial activity against Escherichia coli K12 containing deletion deltaphoR mutant assessed as cell count in stationary phase at 100 ug/ml after 24 hrs", "assay_type": "functional", "outline": "as §1"}, "Escherichia coli [4]": {"tested_on": "Escherichia coli", "test": "Antibacterial activity against Escherichia coli K12 containing deletion deltaphoBR mutant assessed as cell count in stationary phase at 100 ug/ml after 5 hrs", "assay_type": "functional", "outline": "as §2"}, "Escherichia coli [5]": {"tested_on": "Escherichia coli", "test": "Antibacterial activity against Escherichia coli K12 mutant JHU313 assessed as cell count at 100 ug/ml"}, "Escherichia coli [6]": {"tested_on": "Escherichia coli", "test": "Antibacterial activity against Escherichia coli K12 PhoU wild type W3110 assessed as cell count in stationary phase at 100 ug/ml after 5 hrs", "assay_type": "functional", "outline": "(§3)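 Log-phase or stationary-phase cultures exposed to ampicillin 100 μg/ml in MOPS minimal medium (pH 5.0) at 37°C without shaking, for 5 h up to 10 days. Aliquots were taken at each time point, washed in saline and plated on LB plates for viable CFU/ml.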"}, "Escherichia coli [7]": {"tested_on": "Escherichia coli", "test": "Antibacterial activity against Escherichia coli K12 PhoU wild type W3110 assessed as cell count in stationary phase at 100 ug/ml after 1 day", "assay_type": "functional", "outline": "as §3"}, "Escherichia coli [8]": {"tested_on": "Escherichia coli", "test": "Antibacterial activity against Escherichia coli K12 containing PhoU mutant assessed as cell count in log phase at 100 ug/ml after 5 hrs", "assay_type": "functional", "outline": "(§4)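 Log-phase or stationary-phase cultures were exposed to ampicillin (100 μg/ml) or norfloxacin (3 μg/ml) in MOPS minimal medium, pH 5.0, at 37°C without shaking, for 5 h to 10 days. Aliquots were saline-washed and plated on LB for CFU/ml.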"}, "Escherichia coli [9]": {"tested_on": "Escherichia coli", "test": "Antibacterial activity against Escherichia coli K12 containing deletion deltaphoU mutant assessed as cell count in stationary phase at 100 ug/ml after 5 hrs", "assay_type": "functional", "outline": "as §1"}, "Escherichia coli [10]": {"tested_on": "Escherichia coli", "test": "Antibacterial activity against Escherichia coli K12 mutant JHU313 containing plasmid PhoU at 6 ug/ml after 48 hrs by disc diffusion method", "assay_type": "functional", "outline": "(§5)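 Kirby-Bauer disc assay: log-phase LB culture was spread on LB agar for confluent growth. 7-mm nitrocellulose discs were soaked in antibiotic at the listed concentration and placed on the agar. After 48 h at 37°C, the diameter of the inhibition zone was measured in mm.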"}, "Escherichia coli [11]": {"tested_on": "Escherichia coli", "test": "Antibacterial activity against Escherichia coli K12 PhoU wild type W3110 at 100 ug/ml after 48 hrs by disc diffusion method", "assay_type": "functional", "outline": "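Kirby-Bauer disc assay. Log-phase LB culture (10⁸ bacteria) was spread for confluent growth on LB agar. 7 mm nitrocellulose discs soaked in antibiotic at the listed concentrations were laid on the agar. Inhibition zone diameter (mm) was measured after 48 h at 37°C.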"}, "Escherichia coli [12]": {"tested_on": "Escherichia coli", "test": "Antibacterial activity against Escherichia coli K12 PhoU wild type W3110 assessed as cell count in log phase at 100 ug/ml after 10 days", "assay_type": "functional", "outline": "as §4"}, "Escherichia coli [13]": {"tested_on": "Escherichia coli", "test": "Antibacterial activity against Escherichia coli K12 containing deletion deltaphoR mutant assessed as cell count in log phase at 100 ug/ml after 24 hrs", "assay_type": "functional", "outline": "as §1"}, "Escherichia coli [14]": {"tested_on": "Escherichia coli", "test": "Antibacterial activity against Escherichia coli K12 PhoU wild type W3110 assessed as cell count in stationary phase at 100 ug/ml after 3 days", "assay_type": "functional", "outline": "as §4"}, "Escherichia coli [15]": {"tested_on": "Escherichia coli", "test": "Antibacterial activity against Escherichia coli K12 mutant JHU313 containing plasmid PhoU at 25 ug/ml after 48 hrs by disc diffusion method", "assay_type": "functional", "outline": "as §5"}, "Escherichia coli [16]": {"tested_on": "Escherichia coli", "test": "Antibacterial activity against Escherichia coli K12 containing deletion deltaphoR mutant assessed as cell count in log phase at 100 ug/ml after 5 hrs", "assay_type": "functional", "outline": "as §1"}, "Escherichia coli [17]": {"tested_on": "Escherichia coli", "test": "Antibacterial activity against Escherichia coli K12 mutant JHU313 containing plasmid vector at 100 ug/ml after 48 hrs by disc diffusion method", "assay_type": "functional", "outline": "as §5"}, "Escherichia coli [18]": {"tested_on": "Escherichia coli", "test": "Antibacterial activity against Escherichia coli K12 containing deletion deltaphoB mutant assessed as cell count in stationary phase at 100 ug/ml after 24 hrs", "assay_type": "functional", "outline": "as §2"}, "Escherichia coli [19]": {"tested_on": "Escherichia coli", "test": "Antibacterial activity against Escherichia coli K12 PhoU wild type W3110 assessed as cell count in stationary phase at 3 ug/ml after 1 week", "assay_type": "functional", "outline": "as §4"}, "Escherichia coli [20]": {"tested_on": "Escherichia coli", "test": "Antibacterial activity against Escherichia coli K12 containing PhoU mutant assessed as cell count in stationary phase at 3 ug/ml after 1 week", "assay_type": "functional", "outline": "as §4"}, "Escherichia coli [21]": {"tested_on": "Escherichia coli", "test": "Antibacterial activity against Escherichia coli K12 containing deletion deltaphoU mutant assessed as cell count in log phase at 3 ug/ml after 5 days", "assay_type": "functional", "outline": "(§6)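 Log-phase or stationary-phase cultures of the ΔphoU deletion mutant (Datsenko–Wanner construction) were exposed to norfloxacin 3 μg/ml in MOPS minimal medium, pH 5.0, at 37°C without shaking, for up to 10 days. Sampled aliquots were washed in saline and plated on LB agar for CFU/ml.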"}, "Escherichia coli [22]": {"tested_on": "Escherichia coli", "test": "Antibacterial activity against Escherichia coli K12 mutant JHU313 containing plasmid vector at 0.5 ug/ml after 48 hrs by disc diffusion method", "assay_type": "functional", "outline": "as §5"}, "Escherichia coli [23]": {"tested_on": "Escherichia coli", "test": "Antibacterial activity against Escherichia coli K12 containing deletion deltaphoU mutant assessed as cell count in stationary phase at 3 ug/ml after 1 day", "assay_type": "functional", "outline": "as §6"}, "Escherichia coli [24]": {"tested_on": "Escherichia coli", "test": "Antibacterial activity against Escherichia coli K12 containing PhoU mutant assessed as cell count in stationary phase at 3 ug/ml after 5 hrs", "assay_type": "functional", "outline": "as §4"}, "Escherichia coli [25]": {"tested_on": "Escherichia coli", "test": "Antibacterial activity against Escherichia coli K12 PhoU wild type W3110 assessed as cell count in log phase at 3 ug/ml after 1 day", "assay_type": "functional", "outline": "as §4"}, "Escherichia coli [26]": {"tested_on": "Escherichia coli", "test": "Antibacterial activity against Escherichia coli K12 containing PhoU mutant assessed as cell count in stationary phase at 3 ug/ml after 5 days", "assay_type": "functional", "outline": "as §4"}, "Escherichia coli [27]": {"tested_on": "Escherichia coli", "test": "Antibacterial activity against Escherichia coli K12 mutant JHU313 containing plasmid PhoU at 2 ug/ml after 48 hrs by disc diffusion method", "assay_type": "functional", "outline": "as §5"}, "Escherichia coli [28]": {"tested_on": "Escherichia coli", "test": "Antibacterial activity against Escherichia coli K12 containing PhoU mutant assessed as cell count in stationary phase at 3 ug/ml after 10 days", "assay_type": "functional", "outline": "as §4"}, "Escherichia coli [29]": {"tested_on": "Escherichia coli", "test": "Antibacterial activity against Escherichia coli K12 containing deletion deltaphoU mutant assessed as cell count in stationary phase at 3 ug/ml after 3 days", "assay_type": "functional", "outline": "as §6"}, "Escherichia coli [30]": {"tested_on": "Escherichia coli", "test": "Antibacterial activity against Escherichia coli K12 containing PhoU mutant assessed as cell count in log phase at 3 ug/ml after 10 days", "assay_type": "functional", "outline": "as §4"}, "Escherichia coli [31]": {"tested_on": "Escherichia coli", "test": "Antibacterial activity against Escherichia coli K12 PhoU wild type W3110 assessed as cell count in stationary phase at 3 ug/ml after 5 days", "assay_type": "functional", "outline": "as §4"}, "Escherichia coli [32]": {"tested_on": "Escherichia coli", "test": "Antibacterial activity against Escherichia coli K12 containing deletion deltaphoU mutant assessed as cell count in stationary phase at 3 ug/ml after 1 week", "assay_type": "functional", "outline": "as §6"}, "Escherichia coli [33]": {"tested_on": "Escherichia coli", "test": "Antibacterial activity against Escherichia coli K12 mutant JHU313 at 4 ug/ml after 48 hrs by disc diffusion method", "assay_type": "functional", "outline": "as §5"}}, "data": [{"smiles": "CC1(C)S[C@@H]2[C@H](NC(=O)[C@H](N)c3ccccc3)C(=O)N2[C@H]1C(=O)O", "note": "[AMPICILLIN]", "values": [{"measurement": "CFU", "setting": "Escherichia coli [1]", "result": "4 10^9/ml"}, {"measurement": "CFU", "setting": "Escherichia coli [2]", "result": "4 10^9/ml"}, {"measurement": "CFU", "setting": "Escherichia coli [3]", "result": "1.5 10^9/ml"}, {"measurement": "CFU", "setting": "Escherichia coli [4]", "result": "3 10^9/ml"}, {"measurement": "CFU", "setting": "Escherichia coli [5]", "result": "1.4 10^7/ml"}, {"measurement": "CFU", "setting": "Escherichia coli [6]", "result": "5 10^9/ml"}, {"measurement": "CFU", "setting": "Escherichia coli [7]", "result": "2 10^9/ml"}, {"measurement": "CFU", "setting": "Escherichia coli [8]", "result": 20, "unit": "mL⁻¹"}, {"measurement": "CFU", "setting": "Escherichia coli [9]", "result": "2 10^8/ml"}, {"measurement": "inhibition zone (IZ)", "setting": "Escherichia coli [10]", "result": 32, "unit": "mm"}, {"measurement": "inhibition zone (IZ)", "setting": "Escherichia coli [11]", "result": 35, "unit": "mm"}, {"measurement": "CFU", "setting": "Escherichia coli [12]", "result": 0, "unit": "mL⁻¹"}, {"measurement": "CFU", "setting": "Escherichia coli [13]", "result": "1 10^2/ml"}, {"measurement": "CFU", "setting": "Escherichia coli [14]", "result": "1 10^8/ml"}, {"measurement": "inhibition zone (IZ)", "setting": "Escherichia coli [15]", "result": 36, "unit": "mm"}, {"measurement": "CFU", "setting": "Escherichia coli [16]", "result": "1 10^3/ml"}, {"measurement": "inhibition zone (IZ)", "setting": "Escherichia coli [17]", "result": 45, "unit": "mm"}, {"measurement": "CFU", "setting": "Escherichia coli [18]", "result": "1.8 10^9/ml"}]}, {"smiles": "CCn1cc(C(=O)O)c(=O)c2cc(F)c(N3CCNCC3)cc21", "note": "[NORFLOXACIN]", "values": [{"measurement": "CFU", "setting": "Escherichia coli [19]", "result": "1.5 10^4/ml"}, {"measurement": "CFU", "setting": "Escherichia coli [20]", "result": 0, "unit": "mL⁻¹"}, {"measurement": "CFU", "setting": "Escherichia coli [21]", "result": 0, "unit": "mL⁻¹"}, {"measurement": "inhibition zone (IZ)", "setting": "Escherichia coli [22]", "result": 35, "unit": "mm"}, {"measurement": "CFU", "setting": "Escherichia coli [23]", "result": "2 10^8/ml"}, {"measurement": "CFU", "setting": "Escherichia coli [24]", "result": "3 10^8/ml"}, {"measurement": "CFU", "setting": "Escherichia coli [25]", "result": "4 10^6/ml"}, {"measurement": "CFU", "setting": "Escherichia coli [26]", "result": 0, "unit": "mL⁻¹"}, {"measurement": "inhibition zone (IZ)", "setting": "Escherichia coli [27]", "result": 35, "unit": "mm"}, {"measurement": "CFU", "setting": "Escherichia coli [28]", "result": 0, "unit": "mL⁻¹"}, {"measurement": "CFU", "setting": "Escherichia coli [29]", "result": "3 10^5/ml"}, {"measurement": "CFU", "setting": "Escherichia coli [30]", "result": 0, "unit": "mL⁻¹"}, {"measurement": "CFU", "setting": "Escherichia coli [31]", "result": "4 10^6/ml"}, {"measurement": "CFU", "setting": "Escherichia coli [32]", "result": 0, "unit": "mL⁻¹"}, {"measurement": "inhibition zone (IZ)", "setting": "Escherichia coli [33]", "result": 37, "unit": "mm"}]}]}
